# Source: PubChem BioAssay
# The list is not random: actives were taken first. Their share in the collection is about 2.6%.
# RAD52 inh: RAD52 (human) annealing inhibition; inhibition, % at 18.7 µM; P43351; 0.46% of 360,000 active; AID 651710; recombinant RAD52 DNA annealing, FRET fluorescence;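 active = every replicate showing at least 50% inhibition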
# Target sequence (P43351 whole entry, looked up): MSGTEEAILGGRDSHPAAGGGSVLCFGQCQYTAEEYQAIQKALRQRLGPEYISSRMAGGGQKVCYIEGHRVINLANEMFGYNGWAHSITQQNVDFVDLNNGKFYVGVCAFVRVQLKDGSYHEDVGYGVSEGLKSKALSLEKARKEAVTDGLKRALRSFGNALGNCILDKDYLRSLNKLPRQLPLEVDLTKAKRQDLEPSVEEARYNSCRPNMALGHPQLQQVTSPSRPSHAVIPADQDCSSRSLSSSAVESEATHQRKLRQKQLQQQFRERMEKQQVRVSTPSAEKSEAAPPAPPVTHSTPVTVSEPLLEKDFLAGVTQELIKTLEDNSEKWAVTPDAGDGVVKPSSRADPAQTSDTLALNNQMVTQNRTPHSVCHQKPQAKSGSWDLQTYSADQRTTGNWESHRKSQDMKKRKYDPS
# INS-1E GSIS act: primary screen for activators of insulin secretion dependent on glucose, INS-1E cells, GLuc reporter luminescence; INS-1E GLuc reporter insulin secretion, 2-3 h; activation, % at 16.6 µM; 0.61% of 370,000 active;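 active = lowest replicate activation of at least 40%, so every replicate reaches that level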;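 also: 0% = median of neutral control wells and 100% = median of IBMX positive control wells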
# RAD54 inh: inhibitors of human RAD54 branch migration | Q92698 | RAD54 Holliday junction branch migration, FAM/BHQ fluorescence | inhibition, % at 10.4 µM | 0.14% of 360,000 active | AID 602329;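 active = mean normalized replicate activity at least 40 and at least half of replicates scoring 40 or more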;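 also: 0% = median of neutral control wells and 100% = median of positive control wells; inhibitors cause a drop in the FAM fluorescence signal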
# Ecoli rRNA inh: inhibits bacterial ribosomal RNA function over humanized ribosomes. AID 720706. E. coli WT GFP vs humanized-ribosome RFP mutants, fluorescence, 24 h; stronger effect = lower value; DMSO median 0, no signal -100. GFP signal change (wild-type ribosome), % (concentration not given with the values). 1.6% of 350,000 active;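 active = significant combined selectivity score with lowered wild-type GFP, culture density cut under 30%, mutant RFP and density less affected; inactive = any of these conditions unmet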
# E-selectin induc: induces E-selectin expression in human endothelial cells | activation, % at 7.58 µM | AID 686992 | P16581 | 0.37% of 260,000 active | HUVEC E-selectin immunofluorescence imaging; normalized: neutral wells 0, TNF-alpha wells 100;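 active = mean E-selectin-positive cell signal at least 10% of the positive control, reached in at least 60% of replicates, without over 20% cell loss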
#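 Material: HUVEC primary endothelial cells; Amount: 3,000 cells per well; Dosing: single concentration; Medium: EGM-2 growth medium on 0.1% gelatin-coated wells; Read-out basis: percent E-selectin-positive cells; Signal: immunofluorescence imaging; Control set: TNF-alpha, DMSO.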
# AF4-AF9 inh: MLL-AF4/AF9 protein interaction inhibition | AlphaScreen, biotin-AF4 peptide binding to FLAG-AF9 | 0.47% of 350,000 active | inhibition, % at 10 µM | AID 651704 | P42568;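 active = every replicate reaching a set inhibition limit, whatever the replicate mean, cut at about 25% in these data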;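 also: 0% = plate neutral control median and 100% = total signal loss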
# The depositor's hits bear a star; nt = no result given.
SMILES,RAD52 inh,INS-1E GSIS act,RAD54 inh,Ecoli rRNA inh,E-selectin induc,AF4-AF9 inh
Cc1ccccc1C(=O)N1CCC(C(=O)NN2C(=O)NC3(CCC(C)CC3)C2=O)CC1 (centres undefined),-5.0,-0.6,-9.4,nt,nt,-1.8
COC(=O)c1cc(NC(=O)CSc2nnc(N)s2)ccc1Cl,-5.3,3.9,-4.4,-21.6*,-5.6,-0.7
CC(=O)c1ccc(NC(=O)c2cc(Cl)sc2Cl)cc1,-19.9,-28.4,nt,-30.4*,-0.2,5.9
NC1=NC[C@H](Cc2ccc(O)cc2)N1CCCCC1CCCCC1,-2.5,nt,16.4,-55.6,nt,18.3
CC(C)Cn1c(SCC(=O)N2CCN(S(=O)(=O)c3ccccc3)CC2)nc2ccccc21,6.0,-13.2,-0.3,-31.9*,nt,nt
COc1ccc(N2C(=O)C(CC(=O)Nc3ccc(Cl)cc3)N(NC(=O)c3cccc(F)c3)C2=S)cc1 (centres undefined),-3.4,-40.7,-8.2,-17.4*,-1.0,2.7
C[C@@H]1CN([C@@H](C)CO)C(=O)c2cc(NC(=O)Nc3ccc(C(F)(F)F)cc3)ccc2O[C@@H]1CN(C)Cc1ccc(Oc2ccccc2)cc1,8.1,-9.2,-1.0,2.9,100.4*,-0.7
CC(C)NC(=O)N(C)C[C@H]1Oc2ncc(C#CCc3ccccc3)cc2C(=O)N([C@@H](C)CO)C[C@H]1C,1.6,-15.6,-1.1,1.6,-0.3,-4.8
CCNC(=O)[C@H]1[C@H](CO)[C@H]2Cn3c(cccc3=O)[C@@H]1N2C(=O)c1ccc(F)cc1,-10.1,13.4,nt,1.5,0.0,-1.4
Cc1csc(NC(=O)CSCC(=O)O)c1-c1nc2ccccc2s1,-10.4,-19.2,nt,-50.7*,0.5,-7.0
O=C(CCC(=O)N1CCN(c2ccc(F)cc2)CC1)N1CCN(c2ccc(F)cc2)CC1,-7.1,9.8,-0.9,-21.2*,nt,-1.1
CCCCC(=O)NC(c1ccc(N(C)C)cc1)c1ccc2cccnc2c1O (centres undefined),-16.6,-13.0,0.2,-14.1,0.0,57.4*
CCOc1ccc2c(c1)C(=O)c1cc(OCC(=O)O)ccc1-2,-12.1,-4.8,3.3,6.8,0.2,-10.3
CCOc1ccc(-c2onc(C(F)(F)F)c2-c2cscn2)c(O)c1,2.4,4.1,-0.2,-43.0*,nt,2.8
CSc1cccc(NC(=O)c2ccc(CN3CCc4ccccc4C3)cc2)c1,-16.4,-32.7,-4.4,-23.2*,nt,2.7
COCCNc1nc(Oc2ccc(Cl)c(Cl)c2)c2sccc2n1,-2.9,-12.4,3.6,-0.7,-0.1,-4.1
CC=Cc1ccc2n(c1=O)C[C@H]1[C@H](CO)[C@@H](C(=O)Nc3ccccc3)[C@@H]2N1C(=O)CC (mixture of isomers),6.5,11.2,-4.5,-0.8,-1.5,-10.4
CC(C)NC(=O)N(C)C[C@H]1OCCCC[C@H](C)Oc2ccc(NC(=O)Nc3ccc(F)cc3)cc2C(=O)N([C@H](C)CO)C[C@@H]1C,-12.7,-17.0,-0.1,-3.4,-0.1,-2.6
NC(=S)N/N=C/c1ccc(-c2cc(Cl)cc(Cl)c2)o1,nt,nt,-12.6,nt,nt,nt
COc1cccc(NC(=O)N(C)C[C@H]2Oc3cc(-c4ccccc4F)ccc3S(=O)(=O)N([C@H](C)CO)C[C@@H]2C)c1,14.3,-18.3,-1.6,-2.6,-0.2,0.9
O=S(=O)(NCC[C@H]1CC[C@@H](NS(=O)(=O)c2cccc(F)c2)[C@@H](CO)O1)c1cccc(F)c1,7.9,6.4,nt,-4.1,-0.2,0.9
C[C@@H]1CN([C@@H](C)CO)C(=O)c2cc(-c3ccc(F)cc3)cnc2O[C@H]1CN(C)CC1CCCCC1,1.7,14.5,-2.8,0.9,0.0,-2.6
CN(C)C(=O)C[C@H]1C[C@@H]2c3cc(NC(=O)Nc4ccc(C(F)(F)F)cc4)ccc3O[C@@H]2[C@@H](CO)O1,4.1,-16.5,-9.5,-0.8,0.0,6.3
O=C(Nc1ccc(F)cc1)N1CCCCN2[C@H](CO)[C@@H](c3ccc(-c4ccccc4F)cc3)[C@H]2C1,53.4*,nt,8.3,nt,nt,9.7
COc1cc2cnc(CCCC#N)cc2cc1OC,-0.4,nt,-5.5,-1.3,0.2,-5.4
SMILES,RAD52 inh,INS-1E GSIS act,RAD54 inh,Ecoli rRNA inh,E-selectin induc,AF4-AF9 inh
Cc1ccc(S(=O)(=O)N2CCCCC2)cc1NC(=O)C1CC(=O)N(Cc2ccccc2)C1 (centres undefined),nt,13.0,-6.2,nt,nt,nt
COc1ccccc1/C=C/C=N/NC(=O)CCn1cnc2ccccc21,-3.3,3.7,3.3,-35.3*,0.5,nt
COCCn1c(-c2ccsc2)nc2c1c(=O)[nH]c(=O)n2CC(C)C,nt,nt,-3.9,nt,nt,nt
CN(C)CCCN(C(=O)c1ccco1)c1nc2ccc(Cl)cc2s1,37.7,-5.9,22.9,-18.6,0.0,11.7
CCOC(=O)c1csc(-c2sccc2Br)n1,4.4,1.1,nt,-27.0*,nt,-2.8
Cc1cc(=O)[nH]c2c1c(C)nn2C1CCCC1,nt,53.3*,0.8,nt,nt,nt
N#C/C(=N\Nc1ccc(Cl)c(Cl)c1)C(=O)C1CC1,-2.7,-54.0,-6.1,-42.4,0.1,4.6
Cc1ccc(-c2ccc([C@@H]3[C@H]4CN(S(=O)(=O)c5cccc(C)c5)CCCCN4[C@H]3CO)cc2)cc1,12.0,nt,4.3,nt,nt,-9.0
COc1ccc(N=Nc2ccc(N)nc2N)cc1,4.8,-11.2,15.2,-11.5,0.3,13.2
CCN(CC)CCN(C(=O)Cn1nnc(-c2ccc(C)o2)n1)C(C(=O)NC(C)(C)C)c1cccs1 (centres undefined),-18.7,-2.3,nt,9.7,127.6*,2.7
C[C@H](CO)N1C[C@H](C)[C@@H](CN(C)CC2CCCCC2)OCCCC[C@H](C)Oc2ccc(NS(=O)(=O)c3ccccc3)cc2C1=O,16.9,-10.9,8.3,0.3,0.2,0.9
NNC(=O)CSCc1nc(-c2ccccc2)cs1,-7.2,nt,nt,nt,nt,-1.1
Cn1c(-c2cccc(Br)c2)cnc1NCc1ccccc1O,2.9,-14.3,-13.8,4.0,0.0,26.2*
CC(C)(C)C(=O)c1c(N)[nH]c(C(=O)c2ccccc2)c1-c1ccc(Cl)cc1Cl,-5.5,-13.3,nt,-30.0*,nt,-1.1
C[C@H]1CN([C@@H](C)CO)C(=O)c2cc(N(C)C)ccc2O[C@H]1CN(C)Cc1ccc(Oc2ccccc2)cc1,1.2,-13.2,0.1,-5.2,0.0,44.6*
COc1ccc(-c2nn(-c3ccccc3)cc2/C=N/N2C(=O)CSC2=S)cc1,nt,13.2,-5.1,nt,nt,nt
